Screens (PubChem)
OX1R antag-1: blocks the human orexin 1 receptor; O43613; CHO/OX1R cells, Fluo-8 calcium fluorescence, orexin A; inhibition, % at 5 µM; actives 0.43% (n = 330,000); AID 434989;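 active = inhibition above its plate's threshold, mean inhibition of all tested compounds on the plate plus 3 SD, cut at about 37% in these data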;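 note: 0% = orexin A challenge wells and 100% = SB-334867-A antagonist wells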
TAAR1 antag: human TAAR1 antagonism; AID 624466; CHO RD-HGA16 TAAR1, Fluo-8 calcium fluorescence, antagonist; inhibition, % at 3 µM; Q96RJ0; actives 1.5% (n = 360,000);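 active = inhibition above a per-plate cutoff, the mean inhibition of test compounds on that plate plus 3 SD, cut at about 49% in these data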;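 note: 0% = DMSO plus EC80 beta-PEA response and 100% = DMSO alone without agonist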
Target sequence (Q96RJ0 whole entry, looked up): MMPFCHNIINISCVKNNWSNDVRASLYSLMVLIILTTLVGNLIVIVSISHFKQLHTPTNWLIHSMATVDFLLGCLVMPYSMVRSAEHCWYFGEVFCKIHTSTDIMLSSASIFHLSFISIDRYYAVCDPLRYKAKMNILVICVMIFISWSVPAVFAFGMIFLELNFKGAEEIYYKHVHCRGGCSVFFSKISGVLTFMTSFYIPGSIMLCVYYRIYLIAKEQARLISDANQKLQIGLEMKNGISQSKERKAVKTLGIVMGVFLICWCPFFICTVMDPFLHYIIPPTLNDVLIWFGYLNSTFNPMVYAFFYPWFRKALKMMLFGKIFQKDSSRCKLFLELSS
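Test system – hTAAR1-expressing CHO RD-HGA16 cells, Gα16-coupled · Reagent – β-PEA at EC80 concentration, post-compound challenge · Compound dosing – 3 µM, single point · Timing – 140 s kinetic read after compound, 140 s after agonist · Detection – Fluo-8 intracellular calcium dye fluorescence, real-time kinetic reads · Control set – DMSO and EC80 PEA controls · Repeats – n of 1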
OX1R antag-2: blocks the human orexin 1 receptor. O43613. AID 485270. inhibition, % at 6.6 µM. actives 1.8% (n = 330,000). OX1R-expressing cells, FRET antagonist read-out; in the data active = inhibition mostly above about 38%, no sharp cut-off; inactive = mostly below about 40%;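 note: 0% = agonist challenge alone and 100% = reference antagonist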
TAAR1 ag: agonists of human TAAR1; activation, % at 3 µM; Q96RJ0; CHO RD-HGA16 TAAR1, Fluo-8 calcium fluorescence; vehicle wells 0%, saturating PEA agonist 100%; actives 0.99% (n = 360,000);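 active = activation above the mean activation of all test compounds in the run plus 3 SD, cut at about 38% in these data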
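Test system: RD-HGA16 (CHO) cells co-expressing Gα16 and hTAAR1; dosing: one-point dosing at 3 µM (nominal); timing: 17-24 h seeding, 75 min 37 °C dye, 30 min RT; signal: kinetic Fluo-8 calcium fluorescence; read-out basis: % activation relative to PEA EC100 response; controls: DMSO and PEA EC100; replicates: n 1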
CHO parental Ca: counter-screen: ATP calcium response change in parental CHO cells. inhibition, % at 5.6 µM. parental CHO-K1, ATP-induced calcium, Fluo-8 fluorescence. AID 463079. actives 0.63% (n = 330,000);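 active = inhibition above that plate's mean sample inhibition plus 3 SD, cut at about 26% in these data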;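 note: 0% = ATP-challenged DMSO wells and 100% = DMSO wells without ATP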
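Assay system: parental CHO cells; Read-out basis: percent inhibition of ATP-evoked calcium rise, normalized to controls; Benchmarks: ATP and no-ATP DMSO wells; Compound dosing: single nominal dose of 5.6 µM per compound; Signal: Fluo-8 calcium dye fluorescence; Also added: ATP as calcium-mobilizing challenge; Repeats: singlicate.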
GPR7 antagonist: blocks human GPR7 receptor signaling; P48145; GPR7-expressing cells, fluorescence antagonist assay; inhibition, % at 4.4 µM; actives 1.1% (n = 290,000); AID 1861; in the data active = inhibition above about 16%, passing the limit was not always enough;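 note: cells stimulated with the agonist NPW; 0% = agonist with vehicle and 100% = vehicle without agonist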
Target sequence (P48145 whole entry, looked up): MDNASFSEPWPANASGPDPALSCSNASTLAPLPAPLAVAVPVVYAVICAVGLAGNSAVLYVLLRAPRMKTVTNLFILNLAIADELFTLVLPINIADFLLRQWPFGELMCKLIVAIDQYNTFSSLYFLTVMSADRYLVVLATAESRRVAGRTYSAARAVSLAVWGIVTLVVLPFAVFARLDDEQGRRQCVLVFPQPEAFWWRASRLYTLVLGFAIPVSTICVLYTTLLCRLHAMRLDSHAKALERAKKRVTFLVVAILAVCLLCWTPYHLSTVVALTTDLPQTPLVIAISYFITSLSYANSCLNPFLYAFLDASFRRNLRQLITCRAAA
Active calls of the source: *; / = no result given. Compounds with a hit are over-represented: about 4.5% of the library has one in this group of screens.

SMILES | OX1R antag-1 | TAAR1 antag | OX1R antag-2 | TAAR1 ag | CHO parental Ca | GPR7 antagonist
CCC1Sc2ccc(S(=O)(=O)Nc3ccc(OC)cc3)cc2NC1=O (centres undefined) | 8 | 24 | 2 | 56* | 8 | 18
Cc1cccc(S(=O)(=O)c2c(N)n(Cc3ccco3)c3nc4ccccc4nc23)c1 | -7 | 1 | 16 | 9 | 0 | -10
COc1ccc(C2(C)NC(=O)N(CC(=O)Nc3cccnc3Cl)C2=O)cc1 (centres undefined) | -6 | -8 | -4 | 17 | -3 | -8
COc1ccc2c(c1)[nH]c1c(N3CCN(Cc4ccc5c(c4)OCO5)CC3)ncnc12 | 15 | 30 | 49* | 12 | 11 | 4
COc1ccc(C(C(=O)NCC2CCCO2)N(Cc2ccc(F)cc2)C(=O)CNC(=O)c2ccco2)cc1OC (centres undefined) | 2 | 18 | 21 | -3 | -1 | 13
Cn1c(=O)c(C(=O)CN2CCCCCC2)c(N)n(Cc2ccccc2)c1=O | -15 | -30 | 11 | 3 | -16 | -9
CCNC(=O)c1cc2c(c(-c3cccc(-c4ccccc4F)c3)n1)[C@@H](CCO)N(C(=O)CC1CC1)C2 | / | 6 | / | 3 | / | /
CCc1oc2ccccc2c1C(=O)c1cc(Br)c(O)c(Br)c1 | -15 | 15 | 76* | 0 | -14 | -10
COc1ccc(-c2cc3ccccc3n2CC(O)CNC(CO)(CO)CO)cc1 (centres undefined) | -17 | -10 | -2 | 3 | -14 | 15*
Cc1cccc2c(N=NC(=O)c3ccc(NS(=O)(=O)c4cccs4)cc3)c(O)[nH]c12 | 14 | 56* | 40* | 5 | -4 | /
CCCCN(CC)CCNC(=O)C1CCN(S(=O)(=O)c2cccc3nsnc23)CC1 | -22 | -14 | 51* | 0 | -17 | -14
Cc1c(C(=O)c2ccc([N+](=O)[O-])cc2)c(=O)n(C)c(=O)n1C | -9 | 0 | 74* | 7 | -6 | -13
Cc1noc(C)c1S(=O)(=O)N1CCCc2nc(-c3ccc(F)cc3)ccc21 | / | 10 | / | 2 | / | /
O=C(NCc1ccc(F)cc1)c1cc(-c2ccco2)on1 | 38 | 20 | 2 | 38* | 32* | 3
O=C(CS(=O)(=O)c1ccc(F)cc1)Nc1nnc(-c2ccccc2Cl)o1 | -11 | 2 | 45* | 2 | -12 | /
O=C(CSc1nc2ncc(Cl)cc2[nH]1)Nc1cccc(F)c1 | -14 | 14 | 47* | 11 | 4 | -19
Cc1ccccc1NC(=S)NCC(c1cccnc1)N(C)C (centres undefined) | 2 | 13 | 2 | 6 | 2 | -12
O=C(CCl)N(c1ccc(Cl)cc1)c1c[nH]c2ccccc12 | 5 | 26 | -2 | 39* | 0 | 6
COc1ccc(CNC(=O)CN(c2ccccc2OC)S(=O)(=O)c2cccs2)cc1 | -5 | 46 | 12 | 11 | -10 | /
CC(C)(C)OC(=O)N1C[C@H](O)C[C@H]1C(=O)OCC(=O)c1ccc([N+](=O)[O-])cc1 | -5 | 12 | 37* | 0 | -4 | -10
Cc1ccccc1NS(=O)(=O)c1cccc(-c2nnc(-c3ccccc3)o2)c1 | -11 | 11 | 40* | 4 | -16 | 0
CCOC(=O)/C(=C/C=C1\Sc2ccccc2N1CC)C(C)=O | 30 | / | 41 | / | 28* | 11
O=C(COC(=O)C1CC2C=CC1C2)Nc1cccc(S(=O)(=O)N2CCCCCC2)c1 (centres undefined) | 4 | 68* | 21 | 8 | 33* | -9
O=C(COC(=O)c1cc2ccccc2cc1O)Nc1ccccc1F | 10 | 25 | 18 | 26 | 16 | /
CC1CC(O)C2C3(C)CCCC2(COC3=O)C12CCC1(CCOC1=O)O2 (centres undefined) | / | -14 | / | 1 | / | /
SMILES | OX1R antag-1 | TAAR1 antag | OX1R antag-2 | TAAR1 ag | CHO parental Ca | GPR7 antagonist
Cc1cccc(CCNC(=O)CCc2nc(-c3ccccc3F)no2)c1 | -3 | -8 | 15 | 17 | -16 | 17
CN(C(=O)c1ccc2c(c1)OCO2)C1(C(=O)NC2CCCCC2)CCCCC1 | 4 | -3 | 39 | 20 | -12 | 12
CCOc1ccc(CCN2C(=S)N([C@@H](Cc3ccc(O)cc3)CN3CCC[C@@H]3CN3C(=S)NC[C@@H]3CC(C)C)C[C@@H]2Cc2ccc(O)cc2)cc1 | / | -9 | / | 2 | / | /
COc1ccc(-c2noc(CCC(=O)NCC3CCN(Cc4cccc(C)c4)CC3)n2)cc1 | -10 | -3 | 11 | 6 | -8 | 0
CC(Nc1ncnc2ccccc12)c1ccccc1 (centres undefined) | 21 | 34 | 6 | 5 | 38* | 7
CC(OC(=O)CNC(=O)c1ccccc1F)C(=O)Nc1nc(-c2ccccc2)cs1 (centres undefined) | -16 | -21 | 16 | 7 | -26 | 0
Cc1ccc(NS(=O)(=O)c2ccc(NC(=O)c3cccc(NC(=O)C(C)C)c3)cc2)cc1 | 82* | 53* | 49 | 8 | 67* | 0
c1cc2c(cc1C1CCCCC1)c1c3n2CCCNC3CCC1 (centres undefined) | 22 | 35 | 3 | 43* | 14 | 18
COc1cc(Cl)ccc1OC1(C)CCN(Cc2ccc(SC)cc2)C1 (centres undefined) | / | -14 | / | 5 | / | /
O=C(CC[C@H]1O[C@@H](n2ccc(=O)[nH]c2=O)[C@H](O)[C@@H]1O)NCc1ccco1 | / | -4 | / | 1 | / | /
O=C(NCc1ccccn1)C1CCCN(S(=O)(=O)c2cccc3nsnc23)C1 (centres undefined) | -21 | 11 | 121* | 0 | -4 | 2
Fc1ccc(Nc2nc(NCc3ccccc3)nc3ccsc23)cc1 | / | 20 | / | 11 | / | /
O=[N+]([O-])c1ccc(Sc2ncccn2)c([N+](=O)[O-])c1 | -8 | -7 | 67* | 0 | -3 | -4
CCCn1c(SCC(=O)NCc2ccc(OC)cc2)n[nH]c1=O | -20 | -13 | 22 | 2 | -15 | -6
O=C(O)c1ccc(S(=O)(=O)/N=C2\C=C(Nc3ccccc3F)C(=O)c3ccccc32)cc1 | -11 | 3 | 63* | 3 | -17 | -38
CCOC(=O)N1CCC(=NNc2ccc(S(N)(=O)=O)cc2[N+](=O)[O-])CC1 | -2 | -10 | 59* | 5 | -2 | -8
O=[N+]([O-])c1cc(/C=N/NC(=S)Nc2ccccc2Cl)ccc1Cl | 0 | 11 | 52 | 0 | -18 | 30*
OC(CNCc1ccccc1F)(c1ccc(F)cc1)c1ccc(F)cc1 | -23 | 3 | 16 | 0 | -26 | 9
Cc1cc(-c2nc3ccccc3o2)c2ccccc2n1 | -20 | 9 | 45* | 14 | -34 | -9
CC(C)=CCc1cc([C@@H]2COc3c(ccc4c3C=CC(C)(C)O4)C2)c(O)cc1O | -7 | -25 | 3 | 1 | -9 | /
Cc1ccc(NC(=O)Cn2cnc(C(=O)Nc3ccc(C)c(C)c3)n2)cc1C | -1 | 1 | 7 | 0 | -5 | /
Cc1c(C(=O)N/N=C/c2ccccc2)sc(=S)n1C | 29 | -10 | 92* | 2 | -9 | 1
